Laboratory results: ChEMBL document CHEMBL1255517, “CD4 mimics targeting the HIV entry mechanism and their hybrid molecules with a CXCR4 antagonist” (Bioorg Med Chem Lett, 2010)

Columns and labels:
[1] = Selectivity index, ratio of CC50 for human MT-2 cells to IC50 for HIV1 IIIB
[2] = Cytotoxicity against human MT2 cells by MTT assay; type: cell-based
[3] = biological target: C-X-C chemokine receptor type 4 (Homo sapiens, UniProt P61073); assay: Displacement of [125I]-SDF-1-alpha from CXCR4 expressed in CHO cells; type: cell-based
Chain of C-X-C chemokine receptor type 4 (P61073 whole entry): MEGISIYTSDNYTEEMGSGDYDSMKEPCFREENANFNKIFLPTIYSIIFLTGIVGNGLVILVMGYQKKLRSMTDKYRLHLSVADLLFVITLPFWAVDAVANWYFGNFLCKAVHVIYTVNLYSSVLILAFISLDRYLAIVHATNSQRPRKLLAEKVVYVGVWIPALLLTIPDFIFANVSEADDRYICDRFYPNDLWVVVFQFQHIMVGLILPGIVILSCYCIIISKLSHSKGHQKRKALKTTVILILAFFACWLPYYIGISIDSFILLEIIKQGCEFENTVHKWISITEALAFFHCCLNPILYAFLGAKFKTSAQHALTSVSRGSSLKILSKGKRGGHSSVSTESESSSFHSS

[4] = system: Human immunodeficiency virus 1; assay: Antiviral activity against HIV1 3B infected in human MT2 cells assessed as protection against virus-induced cytopathogenicity by MTT assay; type: functional, organism-based
PM1 = assay: Inhibition of CD4-induced monoclonal antibody 4C11 binding to HIV1 JR-FL infected in human PM1 cells expressing CCR5 at 100 uM after 15 mins by FACS analysis (reference value: 27.60)
[5] = system: Human immunodeficiency virus 1; assay: Antiviral activity against HIV1 MNA infected in human PM1 cells expressing CCR5 assessed as protection against virus-induced cytopathogenicity by MTT assay; type: functional, organism-based; details: Human immunodeficiency virus 1, MNA
Method in brief: (§1)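 Cells were PM1/CCR5 infected with HIV-1, with viability read by MTT. IC50 is the compound concentration giving 50% protection against virus-induced cytopathogenicity. Values are means with standard deviation from at least three independent experiments.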

[6] = Cytotoxicity against human PM1 cells expressing CCR5 by MTT assay; type: cell-based
Method in brief: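 Mock-infected PM1/CCR5 cells were exposed to compound, with viability read by MTT. CC50 is the concentration that reduces viability by 50%. Values are means with standard deviation from at least three independent experiments.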

[7] = system: Human immunodeficiency virus 1; assay: Antiviral activity against HIV1 3B infected in human PM1 cells expressing CCR5 assessed as protection against virus-induced cytopathogenicity by MTT assay; type: functional, organism-based; details: Human immunodeficiency virus 1, 3B
Method in brief: as §1

[8] = system: Human immunodeficiency virus 1; assay: Antiviral activity against HIV1 isolate 89.6 infected in human PM1 cells expressing CCR5 assessed as protection against virus-induced cytopathogenicity by MTT assay; type: functional, organism-based; details: Human immunodeficiency virus 1, isolate 89.6, PM1
Method in brief: as §1

[9] = Selectivity index, ratio of CC50 for human PM1 cells expressing CCR5 to IC50 for HIV1 MNA; type: functional
[10] = system: Human immunodeficiency virus 1; assay: Antiviral activity against HIV1 MTA infected in human PM1 cells expressing CCR5 assessed as protection against virus-induced cytopathogenicity by MTT assay; type: functional, organism-based; details: Human immunodeficiency virus 1, MTA
Method in brief: as §1

[11] = Human immunodeficiency virus 1, 3B, MT2

SMILES | RFU (PM1) | CC50 [6] [µM] | IC50 [7] [µM] | also measured
N=C(N)NCCC[C@H](NC(=O)[C@@H]1CSSC[C@H](NC(=O)[C@H](Cc2ccc3ccccc3c2)NC(=O)[C@H](CCCNC(=N)N)NC(=O)[C@H](CCCNC(=N)N)NC(=O)c2ccc(F)cc2)C(=O)N[C@@H](Cc2ccc(O)cc2)C(=O)N[C@@H](CCCNC(N)=O)C(=O)N[C@@H](CCCNC(=N)N)C(=O)N[C@H](CCCCNC(=O)CCC(=O)NCCCCCCCCN2CCC(NC(=O)C(=O)Nc3ccc(Cl)cc3)CC2)C(=O)N2CCC[C@H]2C(=O)N[C@@H](Cc2ccc(O)cc2)C(=O)N[C@@H](CCCNC(=N)N)C(=O)N[C@@H](CCCNC(N)=O)C(=O)N1)C(N)=O [listing 1 of 2 here] | – | – | – | Selectivity Index [1]: 244
N=C(N)NCCC[C@H](NC(=O)[C@@H]1CSSC[C@H](NC(=O)[C@H](Cc2ccc3ccccc3c2)NC(=O)[C@H](CCCNC(=N)N)NC(=O)[C@H](CCCNC(=N)N)NC(=O)c2ccc(F)cc2)C(=O)N[C@@H](Cc2ccc(O)cc2)C(=O)N[C@@H](CCCNC(N)=O)C(=O)N[C@@H](CCCNC(=N)N)C(=O)N[C@H](CCCCNC(=O)CCC(=O)NCCCCN2CCC(NC(=O)C(=O)Nc3ccc(Cl)cc3)CC2)C(=O)N2CCC[C@H]2C(=O)N[C@@H](Cc2ccc(O)cc2)C(=O)N[C@@H](CCCNC(=N)N)C(=O)N[C@@H](CCCNC(N)=O)C(=O)N1)C(N)=O [listing 1 of 2 here] | – | – | – | CC50 [2]: 8.6 µM; EC50 [3]: 0.0044 µM; IC50 [4, 11]: 0.0509 µM
Cc1ccc(NC(=O)C(=O)NC2CCNCC2)cc1 | 46 | 190 | – | IC50 [5]: 20 µM
O=C(Nc1ccc(Br)cc1)C(=O)NC1CCNCC1 | 52.3 | 50 | – | IC50 [5]: 6 µM
CC(C)C(=O)N1CCC(NC(=O)C(=O)Nc2ccc(Cl)cc2)CC1 | 8.27 | 45 | > 100 | –
O=C(O)CCC(=O)N1CCC(NC(=O)C(=O)Nc2ccc(Cl)cc2)CC1 | 26.1 | > 300 | > 100 | IC50 [8]: > 100 µM
CC1(C)CC(NC(=O)C(=O)Nc2ccc(Cl)cc2)CC(C)(C)N1 | 18.4 | 110 | 8 | IC50 [5]: 12 µM; IC50 [4, 11]: 2.1 µM; IC50 [8]: 10 µM; Selectivity Index [9]: 19.2
CC(=O)N1CCC(NC(=O)C(=O)Nc2ccc(Cl)cc2)CC1 | 29.1 | > 300 | > 100 | IC50 [8]: > 100 µM
CC(C)CN1CCC(NC(=O)C(=O)Nc2ccc(Cl)cc2)CC1 | 15.1 | > 300 | > 100 | IC50 [10]: 28 µM
N=C(N)NCCC[C@H](NC(=O)[C@@H]1CSSC[C@H](NC(=O)[C@H](Cc2ccc3ccccc3c2)NC(=O)[C@H](CCCNC(=N)N)NC(=O)[C@H](CCCNC(=N)N)NC(=O)c2ccc(F)cc2)C(=O)N[C@@H](Cc2ccc(O)cc2)C(=O)N[C@@H](CCCNC(N)=O)C(=O)N[C@@H](CCCNC(=N)N)C(=O)N[C@H](CCCCNC(=O)CCC(=O)NCCCCN2CCC(NC(=O)C(=O)Nc3ccc(Cl)cc3)CC2)C(=O)N2CCC[C@H]2C(=O)N[C@@H](Cc2ccc(O)cc2)C(=O)N[C@@H](CCCNC(=N)N)C(=O)N[C@@H](CCCNC(N)=O)C(=O)N1)C(N)=O [listing 2 of 2 here] | – | – | – | Selectivity Index [1]: 169
NC(=O)NCCC[C@@H]1NC(=O)[C@H](CCCN=C(N)N)NC(=O)[C@H](Cc2ccc(O)cc2)NC(=O)[C@@H]2CCCN2C(=O)[C@@H](CCCCNC(=O)CCC(=O)NCCCCCCN2CCC(NC(=O)C(=O)Nc3ccc(Cl)cc3)CC2)NC(=O)[C@H](CCCN=C(N)N)NC(=O)[C@H](CCCNC(N)=O)NC(=O)[C@H](Cc2ccc(O)cc2)NC(=O)[C@@H](NC(=O)[C@H](Cc2ccc3ccccc3c2)NC(=O)[C@H](CCCN=C(N)N)NC(=O)[C@H](CCCN=C(N)N)NC(=O)c2ccc(F)cc2)CSSC[C@@H](C(=O)N[C@@H](CCCN=C(N)N)C(N)=O)NC1=O [listing 1 of 2 here] | – | – | – | CC50 [2]: 8 µM; EC50 [3]: 0.0187 µM; IC50 [4, 11]: 0.0365 µM
N=C(N)NCCC[C@H](NC(=O)[C@@H]1CSSC[C@H](NC(=O)[C@H](Cc2ccc3ccccc3c2)NC(=O)[C@H](CCCNC(=N)N)NC(=O)[C@H](CCCNC(=N)N)NC(=O)c2ccc(F)cc2)C(=O)N[C@@H](Cc2ccc(O)cc2)C(=O)N[C@@H](CCCNC(N)=O)C(=O)N[C@@H](CCCNC(=N)N)C(=O)N[C@H](CCCCNC(=O)CCC(=O)NCCCCCCCCN2CCC(NC(=O)C(=O)Nc3ccc(Cl)cc3)CC2)C(=O)N2CCC[C@H]2C(=O)N[C@@H](Cc2ccc(O)cc2)C(=O)N[C@@H](CCCNC(=N)N)C(=O)N[C@@H](CCCNC(N)=O)C(=O)N1)C(N)=O [listing 2 of 2 here] | – | – | – | CC50 [2]: 8.6 µM; EC50 [3]: 0.0071 µM; IC50 ([4]; mt2): 0.0353 µM
Cc1cn([C@H]2C[C@H](N=[N+]=[N-])[C@@H](CO)O2)c(=O)[nH]c1=O [ZIDOVUDINE] | – | – | – | IC50 [4, 11]: 0.0493 µM
CN1CCC(NC(=O)C(=O)Nc2ccc(Cl)cc2)CC1 | 33.6 | > 300 | 67 | IC50 [8]: > 100 µM
Cc1ccc(NC(=O)C(=O)NC2CC(C)(C)NC(C)(C)C2)cc1 | 8.66 | 210 | – | IC50 [5]: 15 µM
CC1(C)CC(NC(=O)C(=O)Nc2ccc(Br)cc2)CC(C)(C)N1 | – | 93 | – | –
O=C(Nc1ccc(Cl)cc1)C(=O)NC1CCNCC1 | 49.9 | 100 | – | IC50 [5]: 8 µM
O=C(O)CN1CCC(NC(=O)C(=O)Nc2ccc(Cl)cc2)CC1 | 11.9 | 260 | > 100 | –
NC(=O)NCCC[C@@H]1NC(=O)[C@H](CCCN=C(N)N)NC(=O)[C@H](Cc2ccc(O)cc2)NC(=O)[C@@H]2CCCN2C(=O)[C@@H](CCCCNC(=O)CCC(=O)NCCCCCCN2CCC(NC(=O)C(=O)Nc3ccc(Cl)cc3)CC2)NC(=O)[C@H](CCCN=C(N)N)NC(=O)[C@H](CCCNC(N)=O)NC(=O)[C@H](Cc2ccc(O)cc2)NC(=O)[C@@H](NC(=O)[C@H](Cc2ccc3ccccc3c2)NC(=O)[C@H](CCCN=C(N)N)NC(=O)[C@H](CCCN=C(N)N)NC(=O)c2ccc(F)cc2)CSSC[C@@H](C(=O)N[C@@H](CCCN=C(N)N)C(N)=O)NC1=O [listing 2 of 2 here] | – | – | – | Selectivity Index [1]: 219
